Values after ≈ are worked out from the molar mass of the structure shown.
Tests used:
Plasmodium falciparum = test: Antiplasmodial activity after 48 hrs against chloroquine and pyrimethamine-resistant Plasmodium falciparum K1 in human erythrocytes by [3H]hypoxanthine uptake; type: functional, organism-based
Method in brief: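 P. falciparum K1 in human red cells in RPMI 1640 with 5% Albumax, exposed to serial drug dilutions. Incubated 48 h at 37°C under reduced oxygen, then 0.5 μCi [³H]hypoxanthine per well for 24 h more. Cells harvested onto glass-fibre filters and counted by scintillation. Result expressed as % of untreated control, with IC50 from sigmoidal curve. Duplicate, plus an independent repeat for actives.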

Leishmania amazonensis [1] = test: Inhibition of sterol biosynthesis in Leishmania mexicana amazonensis promastigotes assessed as reduction in endogenous cholesta-7,24-dien-3beta-ol level at 10 uM after 96 hrs by gas-liquid chromatography; type: functional; parameters: scale not given: the % may be the effect or the level left
Method in brief: (§1)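 L. mexicana promastigotes exposed to compound for 96 h. Total lipids extracted and neutral sterols separated from polar lipids by silicic acid column chromatography. Sterols analysed by TLC and by quantitative capillary gas-liquid chromatography with mass spectrometry. Composition expressed as mass % of free sterols, compared with untreated control.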

Leishmania donovani = test: Antileishmanial activity against Leishmania donovani MHOM/ET/67/L82 axenic amastigotes after 72 hrs by resazurin assay; type: functional, organism-based; conditions: MHOM/ET/67/L82, 72 h
Method in brief: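 L. donovani MHOM/ET/67/L82 amastigotes grown axenically at 37°C in synthetic minimal medium at pH 5.4 with 10% heat-inactivated FBS under 5% CO2. 1 × 10⁵ amastigotes per well with seven threefold dilutions, 30 to 0.041 μg/ml. After 72 h, resazurin added for 2–4 h more. Fluorescence read at ex 536/em 588 nm. IC50 taken from sigmoidal curve. Run in duplicate, with an independent repeat for actives.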

Squalene synthase = target: T1, Squalene synthase (Homo sapiens, UniProt P37268); test: Inhibition of human recombinant squalene synthase expressed in Escherichia coli BL21(DE3 pLysS) up to 1 uM by liquid scintillation counter
T1 sequence (P37268 whole entry): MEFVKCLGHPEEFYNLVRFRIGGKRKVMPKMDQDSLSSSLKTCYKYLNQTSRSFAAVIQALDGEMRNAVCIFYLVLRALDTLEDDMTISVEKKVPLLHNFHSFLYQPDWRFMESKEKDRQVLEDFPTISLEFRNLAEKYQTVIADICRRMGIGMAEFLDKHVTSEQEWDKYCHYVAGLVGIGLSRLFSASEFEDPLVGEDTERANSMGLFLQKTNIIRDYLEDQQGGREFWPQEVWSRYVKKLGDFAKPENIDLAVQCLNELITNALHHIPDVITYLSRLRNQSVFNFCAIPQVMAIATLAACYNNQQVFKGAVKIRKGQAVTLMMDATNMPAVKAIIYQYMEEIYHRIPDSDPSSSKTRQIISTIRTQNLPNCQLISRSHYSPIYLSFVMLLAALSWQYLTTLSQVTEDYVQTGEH
Method in brief: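 Human SQS in extracts of E. coli BL21(DE3 pLysS) carrying pHSS16, assayed under the same conditions as the L. major enzyme. Buffer: phosphate pH 7.4, MgCl2, CHAPS, Tween 80, DTT, BSA, and NADPH with a regenerating system. Substrate 0.5 μM radiolabelled farnesyl pyrophosphate. Squalene band radioactivity counted by scintillation.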

Leishmania amazonensis [2] = test: Inhibition of sterol biosynthesis in Leishmania mexicana amazonensis promastigotes assessed as reduction in endogenous cholesta-5,7,24-trien-3beta-ol level at 10 uM after 96 hrs by gas-liquid chromatography; type: functional; parameters: scale not given: the % may be the effect or the level left; method in brief: as §1
Leishmania amazonensis [3] = test: Inhibition of sterol biosynthesis in Leishmania mexicana amazonensis promastigotes assessed as reduction in endogenous episterol level at 10 uM after 96 hrs by gas-liquid chromatography; type: functional; parameters: scale not given: the % may be the effect or the level left; method in brief: as §1
Trypanosoma cruzi = test: Antitrypanosomal activity against trypomastigotes of Trypanosoma cruzi Tulahuen C2C4 containing lacZ gene in rat L6 cells after 4 days by chlorophenol red-beta-D-galactopyranoside/Nonidet assay; type: functional, organism-based; conditions: Tulahuen C2C4, L6, 96 h
Method in brief: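 L-6 rat myoblasts seeded at 2,000 cells/well in RPMI 1640 with 10% FBS and 2 mM L-glutamine. After 24 h, 5,000 T. cruzi Tulahuen C2C4 lacZ trypomastigotes added with serial drug dilution. Incubated at 37°C in 5% CO2 for 4 days. CPRG/Nonidet substrate added and colour read at 540 nm after 2–4 h. IC50 from sigmoidal curve. Duplicate determinations.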

[4] = test system: Trypanosoma brucei rhodesiense; test: Trypanocidal activity against Trypanosoma brucei rhodesiense STIB 900 bloodstream form after 72 hrs by resazurin assay; type: functional, organism-based; conditions: STIB 900, 72 h
Method in brief: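 T. b. rhodesiense STIB 900 bloodstream forms in MEM with 2-mercaptoethanol and 15% heat-inactivated horse serum, with serial drug dilutions. Incubated 72 h at 37°C in 5% CO2. Resazurin added for 2–4 h more, fluorescence read at ex 536/em 588 nm. IC50 from sigmoidal curve. Duplicate, with an independent repeat for actives.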

Leishmania amazonensis [5] = test: Inhibition of sterol biosynthesis in Leishmania mexicana amazonensis promastigotes assessed as reduction in endogenous 5-dehydro episterol level at 10 uM after 96 hrs by gas-liquid chromatography; type: functional; parameters: scale not given: the % may be the effect or the level left; method in brief: as §1
[6] = target: T2, Farnesyltransferase, putative (Leishmania major, UniProt Q4Q5W4); test: Inhibition of Leishmania major recombinant squalene synthase expressed in Escherichia coli by liquid scintillation counter
T2 sequence (Q4Q5W4 whole entry): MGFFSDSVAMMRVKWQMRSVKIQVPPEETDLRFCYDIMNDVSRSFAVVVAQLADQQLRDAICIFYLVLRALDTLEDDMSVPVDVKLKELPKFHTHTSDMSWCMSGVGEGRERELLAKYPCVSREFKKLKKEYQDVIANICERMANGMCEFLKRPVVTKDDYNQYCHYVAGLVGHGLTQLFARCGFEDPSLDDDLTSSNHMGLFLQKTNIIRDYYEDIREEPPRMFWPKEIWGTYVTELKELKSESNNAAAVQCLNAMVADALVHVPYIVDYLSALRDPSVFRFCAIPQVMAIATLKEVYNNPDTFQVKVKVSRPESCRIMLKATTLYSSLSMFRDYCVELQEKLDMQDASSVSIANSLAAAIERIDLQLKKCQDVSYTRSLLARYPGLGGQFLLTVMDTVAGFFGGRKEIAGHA
Method in brief: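 Soluble E. coli extract expressing L. major SQS truncated by 16 N-terminal and 40 C-terminal residues. Buffer: 50 mM phosphate pH 7.4, 20 mM MgCl2, 5 mM CHAPS, 1% Tween 80, 10 mM DTT, BSA, 0.25 mM NADPH, and a glucose-6-phosphate/G6PDH regenerating system. Substrate 0.5 μM radiolabelled farnesyl pyrophosphate. Squalene band counted by scintillation. IC50 from hyperbolic plot of five concentrations in duplicate, usually run twice.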

Leishmania amazonensis [7] = test: Inhibition of sterol biosynthesis in Leishmania mexicana amazonensis promastigotes assessed as reduction in exogenous cholesterol level at 10 uM after 96 hrs by gas-liquid chromatography; type: functional; parameters: scale not given: the % may be the effect or the level left; method in brief: as §1
Leishmania amazonensis [8] = test: Antileishmanial activity against Leishmania mexicana amazonensis promastigotes by trypan blue exclusion method; type: functional, organism-based
Method in brief: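 L. mexicana amazonensis promastigotes cultured in liver infusion-tryptose medium with lactalbumin and 10% FCS at 26°C, unagitated. Cultures started at 2 × 10⁶ cells/ml and drug added at 0.5–1 × 10⁷ cells/ml. Density counted by electronic particle counter and hemocytometer. Viability by trypan blue exclusion. Triplicate growth experiments.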

L6 = test: Cytotoxicity against rat L6 cells after 72 hrs by resazurin assay; type: cell-based; conditions: L6, 72 h
Method in brief: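 L-6 cells seeded at 4 × 10⁴ cells/ml in RPMI 1640 with 10% FBS and 2 mM L-glutamine. After 24 h, medium replaced with serial drug dilution and incubated for 72 h at 37°C in 5% CO2. Resazurin added for 2–4 h, fluorescence read at ex 536/em 588 nm. IC50 from sigmoidal curve. Duplicate, with an independent repeat for actives.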

Leishmania amazonensis [9] = test: Inhibition of sterol biosynthesis in Leishmania mexicana amazonensis promastigotes assessed as reduction in exogenous cholesterol level at 3 uM after 96 hrs by gas-liquid chromatography; type: functional; parameters: scale not given: the % may be the effect or the level left; method in brief: as §1
Leishmania amazonensis [10] = test: Inhibition of sterol biosynthesis in Leishmania mexicana amazonensis promastigotes assessed as reduction in endogenous cholesta-7,24-dien-3beta-ol level at 3 uM after 96 hrs by gas-liquid chromatography; type: functional; parameters: scale not given: the % may be the effect or the level left; method in brief: as §1
Leishmania amazonensis [11] = test: Inhibition of sterol biosynthesis in Leishmania mexicana amazonensis promastigotes assessed as reduction in endogenous episterol level at 3 uM after 96 hrs by gas-liquid chromatography; type: functional; parameters: scale not given: the % may be the effect or the level left; method in brief: as §1
Leishmania amazonensis [12] = test: Inhibition of sterol biosynthesis in Leishmania mexicana amazonensis promastigotes assessed as reduction in endogenous cholesta-5,7,24-trien-3beta-ol level at 3 uM after 96 hrs by gas-liquid chromatography; type: functional; parameters: scale not given: the % may be the effect or the level left; method in brief: as §1
Leishmania amazonensis [13] = test: Inhibition of sterol biosynthesis in Leishmania mexicana amazonensis promastigotes assessed as reduction in endogenous 5-dehydro episterol level at 3 uM after 96 hrs by gas-liquid chromatography; type: functional; parameters: scale not given: the % may be the effect or the level left; method in brief: as §1

| SMILES | IC50 (Plasmodium falciparum) | Activity (Leishmania amazonensis [1]) | IC50 (Leishmania donovani) | IC50 (Squalene synthase) | Activity (Leishmania amazonensis [2]) | Activity (Leishmania amazonensis [3]) | IC50 (Trypanosoma cruzi) | IC50 [4] | Activity (Leishmania amazonensis [5]) | IC50 [6] | Activity (Leishmania amazonensis [7]) | MIC (Leishmania amazonensis [8]) | IC50 (L6) | Activity (Leishmania amazonensis [9]) | Activity (Leishmania amazonensis [10]) | Activity (Leishmania amazonensis [11]) | Activity (Leishmania amazonensis [12]) | Activity (Leishmania amazonensis [13]) |
| --- | --- | --- | --- | --- | --- | --- | --- | --- | --- | --- | --- | --- | --- | --- | --- | --- | --- | --- |
| C(=C1CN2CCC1CC2)c1ccc(C2OCCO2)cc1 | 14.2 µM | 6.7% | 38.6 µM | Not Active | 12.7% | 11.7% | > 111 µM | 12.5 µM | 54.9% | > 1 µM | 14.1% | > 10 µM | 212 µM | – | – | – | – | – |
| OC[C@@H]1CC2CCN1C[C@@H]2C#Cc1ccc(OCc2ccccc2)cc1 (some centres not stated) | 0.6 µM | – | 7.4 µM | – | – | – | 3.4 µM | 1.2 µM | – | > 1 µM | >99% | 10 µM (≈ 3.47 µg/mL) | 16.1 µM | 61.4% | 15.9% | 22.7% | – | – |
| C(=C1/CN2CCC1CC2)/c1ccccc1 | 0.8 µM | 2.8% | > 151 µM | Not Active | 3.7% | 12.2% | > 151 µM | 16 µM | 70.7% | > 1 µM | 10.6% | > 10 µM | 382 µM | – | – | – | – | – |
| O=Cc1ccc(/C=C2\CN3CCC2CC3)cc1 | > 22 µM | 4.6% | > 132 µM | Not Active | 14% | 8.2% | > 132 µM | 13.1 µM | 62% | > 1 µM | 11.2% | > 10 µM | > 396 µM | – | – | – | – | – |
| OC[C@H]1CC2CCN1C[C@@H]2C#Cc1ccc(OCc2ccccc2)cc1 (some centres not stated) | 1.1 µM | – | 8 µM | – | – | – | 3.1 µM | 1.2 µM | – | > 1 µM | >99% | 10 µM (≈ 3.47 µg/mL) | 16.6 µM | 21.2% | – | 14.2% | 10.7% | 63.2% |
